Experiments:
[1] = target: T1, Kappa-type opioid receptor (Homo sapiens, UniProt P41145); assay: Binding affinity towards cloned human Opioid receptor kappa 1 in CHO cell membranes.; format: cell-based
[2] = target: T2, Delta-type opioid receptor (Homo sapiens, UniProt P41143); assay: (§1) Binding affinity towards cloned human Opioid receptor delta 1 in CHO cell membranes.; format: cell-based
Summary of the method: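 Membranes from CHO cells stably expressing cloned human δ receptor; 50-100 µg protein. […] Nonspecific binding with 10 µM naloxone. Filter-bound counts; Ki via Cheng-Prusoff from a one-site fit.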

Mu-type opioid receptor = Mu-type opioid receptor (Homo sapiens, UniProt P35372); assay: Binding affinity towards cloned human Opioid receptor mu 1 in CHO cell membranes.; format: cell-based
Sequence of Mu-type opioid receptor (P35372 whole entry): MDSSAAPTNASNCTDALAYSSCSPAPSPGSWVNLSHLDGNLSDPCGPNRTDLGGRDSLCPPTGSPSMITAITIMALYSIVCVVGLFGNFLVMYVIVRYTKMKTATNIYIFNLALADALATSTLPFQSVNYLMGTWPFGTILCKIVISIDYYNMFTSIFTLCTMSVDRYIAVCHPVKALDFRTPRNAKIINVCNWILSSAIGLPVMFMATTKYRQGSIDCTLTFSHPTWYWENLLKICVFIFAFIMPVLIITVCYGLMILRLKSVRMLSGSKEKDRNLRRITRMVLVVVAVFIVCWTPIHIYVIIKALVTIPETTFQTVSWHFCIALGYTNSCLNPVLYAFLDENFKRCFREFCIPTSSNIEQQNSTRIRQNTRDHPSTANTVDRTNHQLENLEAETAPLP
Summary of the method: (§2)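 Membranes from CHO cells stably expressing cloned human µ, δ or κ receptors in 50 mM Tris-HCl pH 7.8 with EGTA, MgCl2 and protease inhibitors. 50-100 µg protein with 1.0 nM [3H]diprenorphine, 60 min at room temperature. Filtered on PEI/BSA-treated GF/B and counted by scintillation. Nonspecific binding with 10 µM naloxone. Four-parameter one-site fit, Ki by Cheng-Prusoff.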

[3] = target: T1, Kappa-type opioid receptor; assay: Human kOpioid receptor kappa 1 mediated stimulation of [35S]- GTPgammaS binding in CHO cells (Agonist potency).; format: cell-based
Summary of the method: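 Human κ-CHO membranes (50-150 µg) with 80-100 pM [35S]GTPγS, 30 µM GDP and 100 mM NaCl in Tris-HCl pH 7.8; 1 h at 30 °C, then filtration and counting. EC50 from a nonlinear fit of an agonist concentration series. Maximal response at 10 µM expressed relative to U50,488 (100%).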

Cavia porcellus [4] = species: Cavia porcellus; assay: Tested for antagonist activity in guinea pig ileum by (GPI) assay.; format: functional, organism-based
Summary of the method: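 Electrically evoked contractions of guinea pig ileum. Ke calculated from IC50 of reference agonist (U50,488 or [D-Ala3]Dyn A(1-11)-NH2), measured with and without a fixed concentration of antagonist.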

[5] = Tested for maximum agonist response at concentration 10 uM, relative to that with standard agonist U50,488.; format: functional
Summary of the method: (§3)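 κ-expressing CHO membranes (50-150 µg) in 50 mM Tris HCl pH 7.8 with 80-100 pM [35S]GTPγS, 30 µM GDP, 100 mM NaCl and 5.0 mM MgCl2, 1 h at 30 °C. Filtered and counted. Agonist concentration series gave EC50 by nonlinear regression. Maximal response at 10 µM expressed relative to U50,488 set as 100%.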

[6] = target: T2, Delta-type opioid receptor; assay: as §1; format: cell-based; summary of the method: as §2; remark: listed apart in the source
[7] = Antagonist activity determined in the [35S]GTP-gamma-S, binding assay relative to 50 nM U50,488; format: functional
Cavia porcellus [8] = species: Cavia porcellus; assay: Tested for agonist or antagonist properties in guinea pig ileum by (GPI) assay.
Cavia porcellus [9] = species: Cavia porcellus; assay: Tested for agonist or antagonist properties in guinea pig ileum a (GPI) assay.; format: functional, organism-based
[10] = target: T1, Kappa-type opioid receptor; assay: Binding affinity at Opioid receptor kappa 1 by to cloned human opioid receptors expressed in CHO cell membranes
Summary of the method: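 Membranes from CHO cells stably expressing cloned human κ receptor; 50-100 µg protein in 50 mM Tris-HCl pH 7.8 with EGTA, MgCl2 and protease inhibitors. […] Nonspecific binding with 10 µM naloxone. Filtration and scintillation counting; Ki by Cheng-Prusoff.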

[11] = Antagonist activity determined in the [35S]GTP-gamma-S, binding assay relative to 25 nM [D-Ala3] Dyn A (1-11)-NH2.; format: functional
Cavia porcellus [12] = species: Cavia porcellus; assay: Antagonist activity determined in the guinea pig assay against U50,488 at 1 uM; format: functional
Summary of the method: (§4)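 Electrically stimulated guinea pig ileum. Antagonist held at a fixed concentration of 1 µM. IC50 of the reference agonist (U50,488 or [D-Ala3]Dyn A(1-11)-NH2, as the line names) was measured with and without antagonist. Ke was calculated from the shift.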

Cavia porcellus [13] = species: Cavia porcellus; assay: Antagonist activity determined in the guinea pig assay against [D-Ala3] Dyn A (1-11)-NH2 at 1 uM; format: functional; summary of the method: as §4
[14] = target: T1, Kappa-type opioid receptor; assay: Binding affinity of Opioid receptor kappa 1 to cloned human opioid receptor in CHO cell membrane.; format: cell-based; summary of the method: as §2
[15] = target: T1, Kappa-type opioid receptor; assay: Human Opioid receptor kappa 1 mediated stimulation of [35S]- GTPgammaS binding in CHO cells (Agonist potency).; format: cell-based; summary of the method: as §3

T1 sequence (P41145 whole entry): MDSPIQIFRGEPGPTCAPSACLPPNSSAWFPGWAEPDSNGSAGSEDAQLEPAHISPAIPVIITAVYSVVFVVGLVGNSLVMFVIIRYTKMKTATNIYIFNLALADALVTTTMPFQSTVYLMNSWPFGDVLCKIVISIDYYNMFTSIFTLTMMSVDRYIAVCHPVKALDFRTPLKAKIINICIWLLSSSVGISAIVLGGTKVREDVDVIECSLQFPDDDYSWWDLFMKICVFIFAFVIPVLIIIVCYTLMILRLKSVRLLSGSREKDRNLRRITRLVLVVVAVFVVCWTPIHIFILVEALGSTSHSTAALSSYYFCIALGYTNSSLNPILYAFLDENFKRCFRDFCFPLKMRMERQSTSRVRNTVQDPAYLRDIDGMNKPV
T2 sequence (P41143 whole entry): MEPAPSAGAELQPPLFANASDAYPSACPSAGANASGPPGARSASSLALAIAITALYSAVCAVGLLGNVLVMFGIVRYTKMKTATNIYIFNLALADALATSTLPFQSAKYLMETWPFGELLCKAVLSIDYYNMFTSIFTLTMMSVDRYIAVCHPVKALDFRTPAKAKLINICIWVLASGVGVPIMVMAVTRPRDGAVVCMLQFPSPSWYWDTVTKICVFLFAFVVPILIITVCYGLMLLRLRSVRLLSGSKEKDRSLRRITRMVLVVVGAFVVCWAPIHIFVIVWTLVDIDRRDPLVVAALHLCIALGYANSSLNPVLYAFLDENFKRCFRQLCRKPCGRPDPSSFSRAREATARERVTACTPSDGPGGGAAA

| Structure (SMILES) | Ki [1] [nM] | Ki (Mu-type opioid receptor) [nM] | Ki [6] [nM] | IC50 [7] [nM] | further results |
| --- | --- | --- | --- | --- | --- |
| CC[C@H](C)[C@H](NC(=O)[C@H](CCCN=C(N)N)NC(=O)[C@H](CCCN=C(N)N)NC(=O)[C@H](CC(C)C)NC(=O)[C@H](Cc1ccccc1)NC(=O)CNC(=O)CNC(=O)[C@@H](N)Cc1ccc(O)cc1)C(=O)N[C@@H](CCCN=C(N)N)C(=O)N1CCC[C@H]1C(=O)N[C@@H](CCCCN)C(N)=O | 0.074 | 7.6 | – | – | Ki [2]: 2.9 nM; EC50 [3]: 0.74 nM; IC50 (Cavia porcellus [4]): 0.376 nM; Max agonist response [5]: 73% |
| CC[C@H](C)[C@H](NC(=O)[C@H](CCCN=C(N)N)NC(=O)[C@H](CCCN=C(N)N)NC(=O)[C@H](CC(C)C)NC(=O)[C@H](Cc1ccccc1)NC(=O)[C@H]1CCCN1C(=O)CNC(=O)[C@@H](N)Cc1ccc(O)cc1)C(=O)N[C@@H](CCCN=C(N)N)C(=O)N1CCC[C@H]1C(=O)N[C@@H](CCCCN)C(N)=O | 160 | 8300 | 7100 | 2200 | – |
| CC[C@H](C)[C@H](NC(=O)[C@H](CCCN=C(N)N)NC(=O)[C@H](CCCN=C(N)N)NC(=O)[C@H](CC(C)C)NC(=O)[C@H](Cc1ccccc1)NC(=O)[C@@H](C)NC(=O)CNC(=O)[C@@H](N)Cc1ccc(O)cc1)C(=O)N[C@@H](CCCN=C(N)N)C(=O)N1CCC[C@H]1C(=O)N[C@@H](CCCCN)C(N)=O | – | – | – | – | IC50 (Cavia porcellus [8]): 2.38 nM |
| CC[C@H](C)[C@H](NC(=O)[C@H](CCCN=C(N)N)NC(=O)[C@H](CCCN=C(N)N)NC(=O)[C@H](CC(C)C)NC(=O)[C@H](Cc1ccccc1)NC(=O)CNC(=O)[C@H]1CCCN1C(=O)[C@@H](N)Cc1ccc(O)cc1)C(=O)N[C@@H](CCCN=C(N)N)C(=O)N1CCC[C@H]1C(=O)N[C@@H](CCCCN)C(N)=O | 65 | 1700 | 3900 | 940 | – |
| CCC[C@H](NC(=O)[C@H](Cc1ccccc1)NC(=O)CNC(=O)CNC(=O)[C@H](Cc1ccc(O)cc1)NCc1ccccc1)C(=O)N[C@@H](CCCN=C(N)N)C(=O)N[C@@H](CCCN=C(N)N)C(=O)N[C@H](C(=O)N[C@@H](CCCN=C(N)N)C(=O)N1CCCC1C(=O)N[C@@H](CCCCN)C(N)=O)[C@@H](C)CC (stereo in doubt) | – | – | – | – | IC50 (Cavia porcellus [9]): 990 nM |
| CC[C@H](C)[C@H](NC(=O)[C@H](CCCNC(=N)N)NC(=O)[C@H](CCCNC(=N)N)NC(=O)[C@H](CC(C)C)NC(=O)[C@H](Cc1ccccc1)NC(=O)CNC(=O)[C@@H]1CCCN1C(=O)[C@@H](N)Cc1ccc(O)cc1)C(=O)N[C@@H](CCCNC(=N)N)C(=O)N1CCC[C@H]1C(=O)N[C@@H](CCCCN)C(N)=O | 94 | 3200 | 6800 | 760 | – |
| CC[C@H](C)[C@H](NC(=O)[C@H](CCCN=C(N)N)NC(=O)[C@H](CCCN=C(N)N)NC(=O)[C@H](CC(C)C)NC(=O)[C@H](Cc1ccccc1)NC(=O)[C@@H]1CCCN1C(=O)CNC(=O)[C@@H](N)Cc1ccc(O)cc1)C(=O)N[C@@H](CCCN=C(N)N)C(=O)N1CCC[C@H]1C(=O)N[C@@H](CCCCN)C(N)=O | 2.7 | 5700 | 8800 | 380 | Ki [10]: 7.5 nM; IC50 [11]: 1400 nM |
| Oc1ccc2c3c1O[C@H]1c4[nH]c5c(c4C[C@@]4(O)[C@@H](C2)N(CC2CC2)CC[C@]314)C[C@@]1(O)[C@H]2Cc3ccc(O)c4c3[C@@]1(CCN2CC1CC1)[C@H]5O4 [NORBINALTORPHIMINE] | – | – | – | 4.6 | Ke (Cavia porcellus [12]): 0.357 nM; Ke (Cavia porcellus [13]): 0.572 nM; IC50 [11]: 4.7 nM |
| CC[C@@H](C)[C@@H](NC(=O)CNC(=O)[C@@H](N)Cc1ccc(O)cc1)C(=O)N[C@@H](Cc1ccccc1)C(=O)N[C@@H](CC(C)C)C(=O)N[C@@H](CCCN=C(N)N)C(=O)N[C@@H](CCCN=C(N)N)C(=O)N[C@H](C(=O)N[C@@H](CCCN=C(N)N)C(=O)N1CCC[C@H]1C(=O)N[C@@H](CCCCN)C(N)=O)[C@@H](C)CC | – | – | – | – | Ki [14]: 55 nM |
| CC[C@H](C)[C@H](NC(=O)[C@H](CCCNC(=N)N)NC(=O)[C@H](CCCNC(=N)N)NC(=O)[C@H](CC(C)C)NC(=O)[C@H](Cc1ccccc1)NC(=O)[C@@H](C)NC(=O)CNC(=O)[C@@H](N)Cc1ccc(O)cc1)C(=O)N[C@@H](CCCNC(=N)N)C(=O)N1CCC[C@H]1C(=O)N[C@@H](CCCCN)C(N)=O | 0.15 | 67 | – | – | EC50 [15]: 6.1 nM |

From ChEMBL document CHEMBL1133465, “[Pro(3)]Dyn A(1-11)-NH(2): a dynorphin analogue with high selectivity for the kappa opioid receptor” (J Med Chem, 2000)
